From paper PMC8276234 (Journal of medicinal chemistry, 2019)
Entries after “also recorded” stand apart in the source; their conditions may differ. Each block holds one compound with its values, some of them ahead of it.

Tests used:
MMP2 = test: Gelatin zymography and Western blot of conditioned media; assay type: cell-based, human; conditions: U87MG cells, 10 μM (PACMA31 0.25 μM), 48 hours
In short: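 U87MG cells (0.5 x 10^6/well) attached overnight and were serum-starved 12 h before treatment. Cleared conditioned media (5 µg protein) ran on 10% SDS-PAGE with 0.1% gelatin. Gels were washed in 2.5% Triton X-100 Tris/CaCl2/ZnCl2 buffer, incubated overnight at 37 °C, then Coomassie R-250 stained and destained. Cleaved MMP2 in media was also assessed by Western blot.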

C53S/C397S PDI = C53S/C397S PDI (Homo sapiens, UniProt P07237, C397S/C53S); test: Thermal shift assay, C53S/C397S PDI; assay type: binding; conditions: 100 μM
In short: (§1)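 Purified PDI (wild-type, C53S/C397S or H256A; 0.5 mg/mL in 50 mM Tris, pH 7.0) was mixed with compound in DMSO and ROX dye. Samples were heated from 25 to 99 °C at 1 °C/min. Boltzmann melting temperature was compared with the 5% DMSO control.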

H256A PDI [1] = target: T1, H256A PDI (Homo sapiens, UniProt P07237, H256A); test: PDI reductase assay, H256A mutant PDI; assay type: biochemical; conditions: 10 μM
In short: (§2)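 N-terminal His-tagged human PDI was expressed in E. coli BL21(DE3) pLysS with 1 mM IPTG for 4 h at 37 °C. It was purified on Ni-NTA and dialyzed into 100 mM sodium phosphate, 2 mM EDTA, pH 7.0. PDI (0.4 μM) was preincubated 1 h with compound in phosphate/EDTA buffer with 8 μM DTT. DTT (500 μM) and bovine insulin (130 μM) were then added at room temperature. Aggregation was read at 620 nm. Percent activity came from the 0–80 min change, corrected for DTT alone.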

H256A PDI [2] = target: T1, H256A PDI; test: Thermal shift assay, H256A PDI; assay type: binding; conditions: 100 μM
In short: as §1

MMP9 = test: Western blot of cell lysates, MMP9; assay type: cell-based, human; conditions: U87MG cells, 10 μM (PACMA31 0.25 μM), 48 hours
In short: (§3)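 Treated U87MG cells were lysed by sonication in Tris/NaCl/Triton X-100/SDS buffer (pH 7.4) and spun at 13,500×g, 4 °C, 10 min. Protein was quantified by BCA. 30 μg per lane ran on 10% gels and transferred to PVDF. Primary antibodies were applied overnight at 4 °C. Fluorescent secondaries were imaged.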

wild-type PDI = wild-type PDI (Homo sapiens, UniProt P07237); test: Thermal shift assay, wild-type PDI; assay type: binding; conditions: for increase of melting temperature: recombinant PDI, dose-dependent, up to 100 μM; for stabilization of PDI to thermal denaturation: 100 μM
In short: as §1

PDI [3] = target: T2, PDI (Homo sapiens, UniProt P07237); test: PDI reductase assay after competition with N-acetyl cysteine; assay type: biochemical; conditions: compound 40 μM; 0, 1, 2 or 5 mM NAC
In short: as §2

D54 cells = test: Clonogenic survival assay with ionizing radiation; assay type: cell-based; conditions: 1 μM, 0-6 Gy
In short: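 D54 monolayer cells (37 °C, 5% CO2, mycoplasma-tested, STR-authenticated) were irradiated at 0, 1, 2, 4 or 6 Gy and plated immediately at 200, 200, 400, 600 and 1000 cells/well. Test compounds (1 μM), reference inhibitor (0.05 μM) or DMSO were added. After 10–12 days, colonies were stained with 0.1% crystal violet.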

GBM cell = test: Combination with As2O3, GBM cell proliferation; assay type: cell-based
b’ domain of PDI = b’ domain of PDI (Homo sapiens, UniProt P07237); test: ANS spectral scan; assay type: binding; conditions: 5 μM PDI, 100 μM compound
In short: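 Human PDI was preincubated with 100 μM compound or matching DMSO in TBS at 37 °C for 1 h. ANS was then added, followed by 20 min in the dark at 25 °C. Fluorescence spectrum: Ex 370 nm, Em 400–700 nm.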

A172 cells = test: Transwell migration assay; assay type: cell-based, human; conditions: 4 hours
In short: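 Treated A172 cells (1 x 10^5) were seeded into inserts with 8.0 µm PET membranes in serum-free medium. The lower well held DMEM with 10% FBS, and FBS-free wells served as control. After 4 h, cells were Giemsa-stained and 5 fields per well were imaged at 10X.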

EIF2α = test: Western blot, phosphorylation of EIF2α; assay type: cell-based, human; conditions: U87MG and A172 cells; 20 μM (PACMA31 1.0 μM), 2 hours
In short: as §3

GRP78 = test: Western blot, GRP78 expression; assay type: cell-based, human; conditions: U87MG cells; 20 μM (PACMA31 1.0 μM), 24 hours
In short: as §3

PDI [4] = target: T2, PDI; test: PDI reductase assay; assay type: biochemical; conditions: for PDI inhibitory activity (in words): PDI reductase assay; for fold reduction of potency: replacing the nitrile in BAP2 (6) and 32 with a trifluoromethyl group
In short: as §2

[5] = test system: HFF-1 normal human fibroblast cells; test: MTT assay in normal fibroblasts; assay type: cell-based; conditions: potency in NU04 versus HFF-1 cells
U87MG cells = test: Bromouridine RNA sequencing; assay type: cell-based, human; conditions: 10 μM compound 18, U87MG cells, 4 hours
In short: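 U87MG cells exposed to test compound or DMSO for 4 h, with 2 mM bromouridine added for the last 30 min. Total RNA was TRIzol-extracted, and Bru-labelled RNA was captured on anti-BrdU antibody magnetic beads, then sequenced. Reads were mapped to hg19. Genes were filtered to size >300 bp and mean RPKM >0.5, and ranked by transcription fold change versus control for pre-ranked GSEA.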

T1 sequence (P07237 18-508 H256A): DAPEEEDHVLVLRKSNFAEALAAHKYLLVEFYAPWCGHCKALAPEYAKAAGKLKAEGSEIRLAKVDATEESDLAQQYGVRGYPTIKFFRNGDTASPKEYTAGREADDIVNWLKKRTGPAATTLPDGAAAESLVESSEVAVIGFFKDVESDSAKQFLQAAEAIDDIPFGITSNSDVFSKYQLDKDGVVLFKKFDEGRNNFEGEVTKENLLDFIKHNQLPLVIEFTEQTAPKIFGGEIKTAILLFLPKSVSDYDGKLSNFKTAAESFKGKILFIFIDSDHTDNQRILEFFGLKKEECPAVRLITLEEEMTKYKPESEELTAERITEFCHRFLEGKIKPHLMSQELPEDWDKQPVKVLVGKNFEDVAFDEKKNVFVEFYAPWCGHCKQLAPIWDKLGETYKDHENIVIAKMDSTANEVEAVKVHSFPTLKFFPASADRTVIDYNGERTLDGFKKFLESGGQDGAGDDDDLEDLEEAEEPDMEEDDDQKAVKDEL
Sequence of C53S/C397S PDI (P07237 18-508 C53S/C397S): as the sequence (P07237 18-508 H256A) above, with C36S, A239H, C380S counted along it
Sequence of wild-type PDI (P07237 18-508): as the sequence (P07237 18-508 H256A) above, with A239H counted along it
Sequence of b’ domain of PDI (P07237 18-508): as the sequence (P07237 18-508 H256A) above, with A239H counted along it
T2 sequence (P07237 18-508): as the sequence (P07237 18-508 H256A) above, with A239H counted along it

effect on ANS fluorescence (b’ domain of PDI): did not hinder dye fluorescence
stabilization of PDI to thermal denaturation (wild-type PDI): does not stabilize PDI
activity after competition with N-acetyl cysteine (NAC) (PDI [3]): significantly abolished
SMILES: C#CC(=O)N(c1ccc(OC)cc1OC)C(C(=O)NCC(=O)OCC)c1cccs1 (stereo not drawn) [PACMA31, reference compound]
MMP2 activity and secretion (MMP2): inhibit MMP2 activity and secretion
MMP9 expression (MMP9): decreased
transwell migration (A172 cells; 30 μM): inhibited migration
phosphorylation of EIF2α (EIF2α): did not induce phosphorylation of EIF2α
expression of GRP78 (GRP78): increase in expression of GRP78

stabilization (thermal shift) in the C53S/C397S mutant (C53S/C397S PDI): but not the C53S/C397S mutant
stabilization (thermal shift) in the H256A mutant (H256A PDI [2]): abolished
stabilization of PDI to thermal denaturation (wild-type PDI): stabilizes PDI to thermal denaturation
increase of melting temperature (wild-type PDI): more than 1 °C
SMILES: C[C@]12CC[C@@H]3c4ccc(O)cc4CC[C@H]3[C@@H]1CC[C@@H]2O [estradiol, reference compound]

PDI inhibitory activity (in words) (PDI [4]): inactive
SMILES: O=C(/C=C/c1ccccc1O)c1ccccc1O [NC588]

PDI inhibitory activity (in words) (PDI [4]): inactive
SMILES: O=C(/C=C/c1cccc(O)c1)c1ccccc1O [NC589]

stabilization of PDI to thermal denaturation (wild-type PDI): did not stabilize PDI
SMILES: O=C(/C=C/c1ccc(-c2ccncc2)cc1)c1cccc(O)c1 [Compound 69, (E)-1-(3-Hydroxyphenyl)-3-(4-(pyridin-4-yl)phenyl)prop-2-en-1-one]

PDI inhibitory activity (in words) (PDI [4]): inactive
SMILES: O=C(/C=C/c1ccc(O)cc1)c1ccccc1O [NC587]

The remaining lines, values behind:

SMILES: O=C(/C=C/c1ccc(-c2cccnc2)cc1)c1cccc(O)c1 [Compound 68, (E)-1-(3-Hydroxyphenyl)-3-(4-(pyridin-3-yl)phenyl)prop-2-en-1-one]
MMP2 activity and secretion (MMP2): inhibit MMP2 activity and secretion
stabilization (thermal shift) in the C53S/C397S mutant (C53S/C397S PDI): not abolished
activity against H256A mutant PDI (H256A PDI [1]): abolished upon mutation
stabilization (thermal shift) in the H256A mutant (H256A PDI [2]): not abolished
MMP9 expression (MMP9): decreased
increase of melting temperature (wild-type PDI): more than 1 °C
activity after competition with N-acetyl cysteine (NAC) (PDI [3]): unaffected by up to 5 mM NAC
synergy with ionizing radiation (IR) (D54 cells): synergized with IR

SMILES: N#Cc1cccc(/C=C/C(=O)c2ccc(S(N)(=O)=O)cc2)c1 [Compound 13, (E)-4-(3-(3-Cyanophenyl)acryloyl)benzenesulfonamide]
inhibition of GBM cell proliferation in combination with As2O3 (GBM cell): synergistically

SMILES: N#Cc1cccc(/C=C/C(=O)c2cnccn2)c1 [Compound 29, (E)-3-(3-Oxo-3-(pyrazin-2-yl)prop-1-en-1-yl)benzonitrile]
effect on ANS fluorescence (b’ domain of PDI): did not hinder dye fluorescence

SMILES: N#Cc1cccc(/C=C/C(=O)c2ccc(Br)cc2)c1 [Compound 10, (E)-3-(3-(4-Bromophenyl)-3-oxoprop-1-en-1-yl)benzonitrile]
fold decrease in the inhibition of PDI activity (PDI [4]; replacement of the hydroxyl group (6) with bromine): 2 fold

SMILES: COC(=O)c1cccc(/C=C/C(=O)c2cccc(O)c2)c1 [Compound 46, Methyl-(E)-3-(3-(3-hydroxyphenyl)-3-oxoprop-1-en-1-yl)benzoate]
stabilization (thermal shift) in the C53S/C397S mutant (C53S/C397S PDI): not abolished
activity against H256A mutant PDI (H256A PDI [1]): abolished upon mutation
stabilization (thermal shift) in the H256A mutant (H256A PDI [2]): not abolished
increase of melting temperature (wild-type PDI): more than 1 °C
activity after competition with N-acetyl cysteine (NAC) (PDI [3]): abolished by 5 mM NAC, but not by lower concentrations

SMILES: COc1ccc(C(=O)/C=C/c2cccc(C#N)c2)cc1 [Compound 8, (E)-3-(3-(4-Methoxyphenyl)-3-oxoprop-1-en-1-yl)benzonitrile]
effect on ANS fluorescence (b’ domain of PDI): did not hinder dye fluorescence

SMILES: O=C(/C=C/c1cccc(C(F)(F)F)c1)c1ccc(O)cc1 [Compound 55, (E)-1-(4-Hydroxyphenyl)-3-(3-(trifluoromethyl)phenyl)prop-2-en-1-one]
fold reduction of potency (PDI [4]): 2 to 4 fold

SMILES: CCN(CC)S(=O)(=O)c1ccc(C(=O)/C=C/c2cccc(C#N)c2)cc1 [Compound 15, (E)-4-(3-(3-Cyanophenyl)acryloyl)-N,N-diethylbenzenesulfonamide]
inhibition of GBM cell proliferation in combination with As2O3 (GBM cell): synergistically

SMILES: CN(C)S(=O)(=O)c1ccc(C(=O)/C=C/c2cccc(C#N)c2)cc1 [Compound 14, (E)-4-(3-(3-Cyanophenyl)acryloyl)-N,N-dimethylbenzenesulfonamide]
inhibition of GBM cell proliferation in combination with As2O3 (GBM cell): synergistically

SMILES: CCCCCN(CCCCC)S(=O)(=O)c1ccc(C(=O)/C=C/c2cccc(O)c2)cc1 [Compound 59, (E)-4-(3-(3-Hydroxyphenyl)acryloyl)-N,N-dipentylbenzenesulfonamide]
stabilization (thermal shift) in the C53S/C397S mutant (C53S/C397S PDI): not abolished
Fold Difference [5]: 3.8
activity against H256A mutant PDI (H256A PDI [1]): active against the H256A mutant; also recorded: not His256-dependent
stabilization (thermal shift) in the H256A mutant (H256A PDI [2]): not abolished
effect on ANS fluorescence (b’ domain of PDI): competes with ANS
MMP9 expression (MMP9): decreased
increase of melting temperature (wild-type PDI): more than 1 °C
transwell migration (A172 cells; 30 μM): inhibited migration
activity after competition with N-acetyl cysteine (NAC) (PDI [3]): abolished by 5 mM NAC, but not by lower concentrations

SMILES: O=C(/C=C/c1ccc(C(F)(F)F)cc1)c1ccc(O)cc1 [Compound 57, (E)-1-(4-Hydroxyphenyl)-3-(4-(trifluoromethyl)phenyl)prop-2-en-1-one]
fold reduction of potency (PDI [4]): 2 to 4 fold

SMILES: CCCCCN(CCCCC)S(=O)(=O)c1ccc(C(=O)/C=C/c2cccc(C#N)c2)cc1 [Compound 18, (E)-4-(3-(3-Cyanophenyl)acryloyl)-N,N-dipentylbenzenesulfonamide]
MMP9 expression (MMP9): decreased
stabilization of PDI to thermal denaturation (wild-type PDI): did not stabilize PDI
transwell migration (A172 cells; 10 μM): inhibited migration
transwell migration (A172 cells; 30 μM): inhibited migration
Fold Change in transcription, AKAP5 (U87MG cells): −3.4
Fold Change in transcription, ANKRD36B (U87MG cells): −2.8
Fold Change in transcription, BARD1 (U87MG cells): −2.3
Fold Change in transcription, BBS10 (U87MG cells): −2.3
Fold Change in transcription, CCNA2 (U87MG cells): −2.3
Fold Change in transcription, CHSY3 (U87MG cells): −2.6
Fold Change in transcription, DUT (U87MG cells): −2.3
Fold Change in transcription, FBXO43 (U87MG cells): −2.7
Fold Change in transcription, FPGT (U87MG cells): −2.3
Fold Change in transcription, HIST1H2BC (U87MG cells): −2.3
Fold Change in transcription, KCTD4 (U87MG cells): −2.8
Fold Change in transcription, LYPD6 (U87MG cells): −3.1
Fold Change in transcription, MYBL1 (U87MG cells): −2.6
Fold Change in transcription, SLITRK5 (U87MG cells): −3.6
Fold Change in transcription, ST8SIA4 (U87MG cells): −3.1
Fold Change in transcription, ZNF404 (U87MG cells): −2.7
